Assay results as given in ChEMBL document CHEMBL1944524, “Synthesis and structure-activity relationship of 5-pyridazin-3-one phenoxypiperidines as potent, selective histamine H(3) receptor inverse agonists” (Bioorg Med Chem Lett, 2012).
One block for each compound: values may come before it. Activity calls are given as the source filed them. No cut-off for these calls is given here.

How the values were obtained:
[1] = Half life in rat at 1 mg/kg, iv; assay type: ADME, organism-based; design: dose 1 mg/kg, route intravenous; conditions: in vivo
Procedure, shortened: (§1)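 Rat PK study, dosed 1 mg/kg iv plus 10 or 5 mg/kg po. iv vehicle 3% DMSO, 30% solutol, 67% phosphate buffered saline; oral vehicle 50% Tween 80, 40% propylene carbonate, 10% propylene glycol.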

[2] = Volume of distribution in rat at 1 mg/kg, iv; assay type: ADME, organism-based; design: dose 1 mg/kg, route intravenous; conditions: in vivo; procedure, shortened: as §1
[3] = Clearance in rat at 1 mg/kg, iv; assay type: ADME, organism-based; design: dose 1 mg/kg, route intravenous; conditions: in vivo; procedure, shortened: as §1
[4] = Ratio of drug level in brain to plasma in rat at 10 mg/kg, ip after 6 hrs; assay type: ADME, organism-based; design: dose 10 mg/kg, route intraperitoneal; conditions: read-out: BPR
Procedure, shortened: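 Brain and plasma levels measured in rat 6 h after a 10 mg/kg ip dose; value is brain/plasma ratio.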

Histamine H3 receptor [5] = molecular target: Histamine H3 receptor (Rattus norvegicus, UniProt Q9QYN8); experiment: Displacement of [3H]N-alpha-methylhistamine from rat histamine H3 receptor expressed in CHO cells; assay type: cell-based
[6] = Cmax in rat at 5 mg/kg, po; assay type: ADME, organism-based; design: dose 5 mg/kg, route oral; conditions: in vivo; procedure, shortened: as §1
[7] = Tmax in rat at 5 mg/kg, po; assay type: ADME, organism-based; design: dose 5 mg/kg, route oral; conditions: in vivo; procedure, shortened: as §1
[8] = Oral bioavailability in rat at 5 mg/kg; assay type: ADME, organism-based; conditions: in vivo; procedure, shortened: as §1
[9] = AUC in rat at 5 mg/kg, po; assay type: ADME, organism-based; design: dose 5 mg/kg, route oral; conditions: plasma; procedure, shortened: as §1
Histamine H3 receptor [10] = molecular target: T1, Histamine H3 receptor (Homo sapiens, UniProt Q9Y5N1); experiment: Displacement of [3H]N-alpha-methylhistamine from human histamine H3 receptor expressed in CHO cells; assay type: cell-based
[11] = molecular target: Voltage-gated inwardly rectifying potassium channel KCNH2 (Homo sapiens, UniProt Q12809); experiment: Inhibition of human ERG by patch clamp assay
[12] = Inhibition of cytochrome P450; assay type: ADME
Procedure, shortened: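 CYP inhibition assessed against 5 CYP isoforms; IC50 determined.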

Salmonella typhimurium [13] = experiment: Genotoxicity against Salmonella Typhimurium TA1537 by Ames test in the absence of rat liver S9 fraction; assay type: toxicity, organism-based; conditions: salmonella enterica subsp. enterica serovar typhimurium
[14] = Genotoxicity against mouse lymphocytes by micronuclei test in the presence of rat liver S9 fraction; assay type: toxicity, Lymphocyte
[15] = Genotoxicity against mouse lymphocytes by micronuclei test in the absence of rat liver S9 fraction; assay type: toxicity, cell-based; conditions: lymphocyte
[16] = Cmax in rat at 10 mg/kg, po; assay type: ADME, organism-based; design: dose 10 mg/kg, route oral; conditions: in vivo; procedure, shortened: as §1
[17] = Tmax in rat at 10 mg/kg, po; assay type: ADME, organism-based; design: dose 10 mg/kg, route oral; conditions: in vivo; procedure, shortened: as §1
[18] = Oral bioavailability in rat at 10 mg/kg; assay type: ADME, organism-based; conditions: in vivo; procedure, shortened: as §1
[19] = AUC in rat at 10 mg/kg, po; assay type: ADME, organism-based; design: dose 10 mg/kg, route oral; conditions: plasma; procedure, shortened: as §1
Rattus norvegicus [20] = experiment: Inhibition of RAMH-induced water drinking in ip dosed rat dipsogenia model; assay type: functional
Procedure, shortened: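 Rat dipsogenia model: water drinking induced by H3 agonist R-alpha-methylhistamine; test article given ip beforehand; inhibition of drinking measured and ED50 (mg/kg) derived.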

Rattus norvegicus [21] = experiment: Wake promoting activity in Sprague-Dawley rat EEG/EMG sleep-wake model assessed as slow-wave sleep onset time at 1 mg/kg, ip after 4 hrs (reference value: 34.9 +/- 5.1 mins); assay type: functional; conditions: route intraperitoneal
Procedure, shortened: (§2)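 Male Sprague Dawley rats surgically implanted for chronic EEG and EMG recording; test agent given ip, vehicle group as control; n = 6-7/group. […] Mean + SEM; Dunnett's test versus vehicle.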

Rattus norvegicus [22] = experiment: Wake promoting activity in Sprague-Dawley rat EEG/EMG sleep-wake model assessed as slow-wave sleep onset time at 3 mg/kg, ip after 4 hrs (reference value: 34.9 +/- 5.1 mins); assay type: functional; conditions: route intraperitoneal; procedure, shortened: as §2
Rattus norvegicus [23] = experiment: Wake promoting activity in Sprague-Dawley rat EEG/EMG sleep-wake model assessed as increase in wake time at 10 mg/kg, ip after 4 hrs; assay type: functional; conditions: route intraperitoneal
Procedure, shortened: (§3)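 Male Sprague Dawley rats surgically implanted for chronic EEG/EMG recording; ip dosing during normal quiet period; cumulative wake time over 4 h post dose vs vehicle; n = 6-7/group, mean + SEM, Dunnett's test vs vehicle.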

Rattus norvegicus [24] = experiment: Wake promoting activity in Sprague-Dawley rat EEG/EMG sleep-wake model assessed as increase in wake time at 30 mg/kg, ip after 4 hrs; assay type: functional; conditions: route intraperitoneal; procedure, shortened: as §3
Rattus norvegicus [25] = experiment: Wake promoting activity in Sprague-Dawley rat EEG/EMG sleep-wake model assessed as maximum cumulative wake time at 30 mg/kg, ip at 6 hrs; assay type: functional; conditions: route intraperitoneal
Rattus norvegicus [26] = experiment: Wake promoting activity in Sprague-Dawley rat EEG/EMG sleep-wake model assessed as maximum cumulative wake time at 30 mg/kg, ip up to 17 hrs; assay type: functional, organism-based; design: dose 30 mg/kg
Rattus norvegicus [27] = experiment: Wake promoting activity in Sprague-Dawley rat EEG/EMG sleep-wake model assessed as increase in wake time at 30 mg/kg, ip after 4 hrs relative to control; assay type: functional; conditions: route intraperitoneal; procedure, shortened: as §2
Rattus norvegicus [28] = experiment: Toxicity in Sprague-Dawley rat assessed as hypersomnolence at 1 to 30 mg/kg, ip after 4 hrs; assay type: organism-based; design: dose 1-30 mg/kg, route intraperitoneal; conditions: in vivo
[29] = Half life in human liver microsomes; assay type: ADME, Microsome
Procedure, shortened: (§4)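 Stability in liver microsomes from rat, dog or human; half-life (min) determined.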

[30] = Half life in rat liver microsomes; assay type: ADME, Microsome; procedure, shortened: as §4
[31] = Half life in dog liver microsomes; assay type: ADME, Canis lupus familiaris, Microsome; procedure, shortened: as §4
[32] = molecular target: Histamine H1 receptor (Homo sapiens) (UniProt P35367); experiment: Inhibition of human histamine H1 receptor at 10 uM
Procedure, shortened: (§5)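 Selectivity screen against human H1, H2 and H4 receptors; percent inhibition at 10 µM.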

[33] = molecular target: Histamine H2 receptor (Homo sapiens) (UniProt P25021); experiment: Inhibition of human histamine H2 receptor at 10 uM; procedure, shortened: as §5
[34] = molecular target: Histamine H4 receptor (Homo sapiens) (UniProt Q9H3N8); experiment: Inhibition of human histamine H4 receptor at 10 uM; procedure, shortened: as §5
Histamine H3 receptor [35] = molecular target: T1, Histamine H3 receptor; experiment: Inverse agonist activity at human histamine H3 histamine receptor by [35S]GTPgammaS binding assay; assay type: functional
Procedure, shortened: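 Functional assay measuring [35S]GTPγS binding at the human H3 receptor. Inverse agonist potency is reported as an EC50.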

[36] = Inhibition of alpha-adrenergic receptor at 10 uM
Procedure, shortened: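 Broad panel of 101 GPCRs, ion channels and enzymes; percent inhibition at 10 µM.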

[37] = Aqueous solubility of the compound at pH 2; assay type: physicochemical; conditions: buffer
Procedure, shortened: (§6)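 Water solubility measured at pH 2 and at pH 7.4, in […].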

[38] = Aqueous solubility of the compound at pH 7.4; assay type: physicochemical; conditions: buffer; procedure, shortened: as §6
[39] = Apparent permeability of the compound across human Caco2 cells; assay type: ADME, cell-based; conditions: Caco-2
Procedure, shortened: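 Caco-2 monolayer permeability; apparent permeability (Papp, cm/s) reported.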

[40] = Plasma protein binding in rat; assay type: ADME, cell-free; conditions: read-out: PPB (converted)
Procedure, shortened: (§7)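 In vitro binding to plasma proteins of rat, dog and human; percent bound.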

[41] = Plasma protein binding in dog; assay type: ADME, cell-free, Canis lupus familiaris; conditions: read-out: PPB (converted); procedure, shortened: as §7
[42] = Plasma protein binding in human; assay type: ADME, cell-free; conditions: read-out: PPB (converted); procedure, shortened: as §7
Salmonella typhimurium [43] = experiment: Genotoxicity against Salmonella Typhimurium TA98 by Ames test in the presence of rat liver S9 fraction; assay type: toxicity, organism-based; conditions: salmonella enterica subsp. enterica serovar typhimurium
Salmonella typhimurium [44] = experiment: Genotoxicity against Salmonella Typhimurium TA100 by Ames test in the presence of rat liver S9 fraction; assay type: toxicity, organism-based; conditions: salmonella enterica subsp. enterica serovar typhimurium
Salmonella typhimurium [45] = experiment: Genotoxicity against Salmonella Typhimurium TA102 by Ames test in the presence of rat liver S9 fraction; assay type: toxicity, organism-based; conditions: salmonella enterica subsp. enterica serovar typhimurium
Salmonella typhimurium [46] = experiment: Genotoxicity against Salmonella Typhimurium TA1535 by Ames test in the presence of rat liver S9 fraction; assay type: toxicity, organism-based; conditions: salmonella enterica subsp. enterica serovar typhimurium
Salmonella typhimurium [47] = experiment: Genotoxicity against Salmonella Typhimurium TA1537 by Ames test in the presence of rat liver S9 fraction; assay type: toxicity, organism-based; conditions: salmonella enterica subsp. enterica serovar typhimurium
Salmonella typhimurium [48] = experiment: Genotoxicity against Salmonella Typhimurium TA98 by Ames test in the absence of rat liver S9 fraction; assay type: toxicity, organism-based; conditions: salmonella enterica subsp. enterica serovar typhimurium
Salmonella typhimurium [49] = experiment: Genotoxicity against Salmonella Typhimurium TA100 by Ames test in the absence of rat liver S9 fraction; assay type: toxicity, organism-based; conditions: salmonella enterica subsp. enterica serovar typhimurium
Salmonella typhimurium [50] = experiment: Genotoxicity against Salmonella Typhimurium TA102 by Ames test in the absence of rat liver S9 fraction; assay type: toxicity, organism-based; conditions: salmonella enterica subsp. enterica serovar typhimurium
Salmonella typhimurium [51] = experiment: Genotoxicity against Salmonella Typhimurium TA1535 by Ames test in the absence of rat liver S9 fraction; assay type: toxicity, organism-based; conditions: salmonella enterica subsp. enterica serovar typhimurium

T1 sequence (Q9Y5N1 whole entry): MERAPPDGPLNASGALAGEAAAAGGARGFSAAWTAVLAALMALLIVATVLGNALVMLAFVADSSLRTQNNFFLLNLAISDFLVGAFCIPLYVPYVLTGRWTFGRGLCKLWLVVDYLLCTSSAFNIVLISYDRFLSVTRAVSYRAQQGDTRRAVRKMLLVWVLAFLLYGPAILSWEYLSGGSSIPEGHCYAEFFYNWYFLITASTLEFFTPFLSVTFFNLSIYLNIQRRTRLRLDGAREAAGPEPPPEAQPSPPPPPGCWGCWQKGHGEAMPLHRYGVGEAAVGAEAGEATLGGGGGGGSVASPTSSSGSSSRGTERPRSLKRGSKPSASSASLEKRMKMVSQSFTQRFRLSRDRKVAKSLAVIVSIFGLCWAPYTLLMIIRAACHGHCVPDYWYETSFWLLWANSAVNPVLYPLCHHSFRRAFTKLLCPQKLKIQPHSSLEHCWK
Chain of Voltage-gated inwardly rectifying potassium channel KCNH2 (Q12809 whole entry): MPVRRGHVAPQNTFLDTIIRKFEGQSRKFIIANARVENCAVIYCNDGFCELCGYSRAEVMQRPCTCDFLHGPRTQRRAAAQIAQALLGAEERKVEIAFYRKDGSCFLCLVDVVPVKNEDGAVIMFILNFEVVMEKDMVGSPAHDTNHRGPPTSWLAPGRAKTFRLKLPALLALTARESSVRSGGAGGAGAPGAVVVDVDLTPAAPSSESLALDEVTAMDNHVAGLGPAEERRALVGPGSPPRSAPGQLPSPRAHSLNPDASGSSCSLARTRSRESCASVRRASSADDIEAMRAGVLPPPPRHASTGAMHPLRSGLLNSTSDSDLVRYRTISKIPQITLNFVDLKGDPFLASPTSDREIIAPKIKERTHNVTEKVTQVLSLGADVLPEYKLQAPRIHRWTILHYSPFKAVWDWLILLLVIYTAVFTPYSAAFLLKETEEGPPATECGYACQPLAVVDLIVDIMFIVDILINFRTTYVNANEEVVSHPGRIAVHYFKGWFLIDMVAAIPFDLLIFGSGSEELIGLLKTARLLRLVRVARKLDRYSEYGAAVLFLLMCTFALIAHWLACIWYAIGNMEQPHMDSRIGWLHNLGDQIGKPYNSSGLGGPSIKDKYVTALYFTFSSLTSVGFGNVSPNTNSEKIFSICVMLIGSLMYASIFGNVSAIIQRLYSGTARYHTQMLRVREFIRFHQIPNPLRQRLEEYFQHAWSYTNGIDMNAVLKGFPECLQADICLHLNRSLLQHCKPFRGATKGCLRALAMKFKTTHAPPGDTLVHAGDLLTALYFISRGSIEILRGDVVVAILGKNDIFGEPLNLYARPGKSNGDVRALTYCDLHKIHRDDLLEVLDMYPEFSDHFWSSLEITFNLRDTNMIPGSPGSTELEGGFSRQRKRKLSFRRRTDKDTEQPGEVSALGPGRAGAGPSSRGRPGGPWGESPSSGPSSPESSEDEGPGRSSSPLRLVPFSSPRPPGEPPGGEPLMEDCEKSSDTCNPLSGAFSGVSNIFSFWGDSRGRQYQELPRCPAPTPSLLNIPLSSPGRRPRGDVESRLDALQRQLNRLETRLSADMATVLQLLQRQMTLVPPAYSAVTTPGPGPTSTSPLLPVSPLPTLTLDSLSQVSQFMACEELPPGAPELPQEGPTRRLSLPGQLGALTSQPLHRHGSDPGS
Chain of Histamine H3 receptor (Rattus norvegicus, UniProt Q9QYN8) (Q9QYN8 whole entry): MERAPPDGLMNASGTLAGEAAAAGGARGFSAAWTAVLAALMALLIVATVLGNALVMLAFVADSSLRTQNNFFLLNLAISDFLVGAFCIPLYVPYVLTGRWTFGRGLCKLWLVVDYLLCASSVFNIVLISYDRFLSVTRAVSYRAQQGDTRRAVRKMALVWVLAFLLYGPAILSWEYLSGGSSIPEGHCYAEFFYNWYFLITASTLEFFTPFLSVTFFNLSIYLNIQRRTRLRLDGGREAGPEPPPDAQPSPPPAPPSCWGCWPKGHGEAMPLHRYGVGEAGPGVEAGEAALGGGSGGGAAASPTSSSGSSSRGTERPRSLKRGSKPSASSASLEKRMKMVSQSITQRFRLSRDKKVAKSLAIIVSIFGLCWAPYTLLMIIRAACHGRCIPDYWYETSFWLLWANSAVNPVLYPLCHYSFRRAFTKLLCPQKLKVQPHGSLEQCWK
Chain of Histamine H1 receptor (Homo sapiens) (P35367 whole entry): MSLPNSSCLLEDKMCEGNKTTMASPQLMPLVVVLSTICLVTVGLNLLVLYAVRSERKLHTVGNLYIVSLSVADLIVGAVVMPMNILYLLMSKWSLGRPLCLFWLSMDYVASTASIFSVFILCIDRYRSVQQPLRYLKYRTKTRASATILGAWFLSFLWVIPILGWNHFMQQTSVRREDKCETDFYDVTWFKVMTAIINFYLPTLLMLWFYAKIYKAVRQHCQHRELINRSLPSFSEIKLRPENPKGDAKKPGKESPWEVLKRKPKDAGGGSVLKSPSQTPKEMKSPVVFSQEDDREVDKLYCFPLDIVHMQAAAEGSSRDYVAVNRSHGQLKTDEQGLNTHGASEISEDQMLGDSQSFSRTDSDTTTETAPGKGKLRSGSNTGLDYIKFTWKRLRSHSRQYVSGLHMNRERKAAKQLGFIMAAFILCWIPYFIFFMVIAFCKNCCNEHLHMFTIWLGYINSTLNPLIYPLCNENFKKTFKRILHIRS
Chain of Histamine H2 receptor (Homo sapiens) (P25021 whole entry): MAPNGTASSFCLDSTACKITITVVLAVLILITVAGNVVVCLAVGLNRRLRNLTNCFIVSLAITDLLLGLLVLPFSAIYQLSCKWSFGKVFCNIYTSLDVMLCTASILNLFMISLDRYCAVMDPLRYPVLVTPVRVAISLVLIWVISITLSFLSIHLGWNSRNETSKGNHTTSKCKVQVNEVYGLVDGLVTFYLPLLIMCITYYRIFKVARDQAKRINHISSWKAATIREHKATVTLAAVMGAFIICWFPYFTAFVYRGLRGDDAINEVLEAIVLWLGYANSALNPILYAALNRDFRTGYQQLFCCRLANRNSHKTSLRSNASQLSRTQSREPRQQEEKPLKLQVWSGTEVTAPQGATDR

half-life [1]: 1.1 h
Vd [2]: 1.1 L/kg
clearance [3]: 11 mL/min/kg
Kp at 6 h [4]: 1
Ki (Histamine H3 receptor [5]): 17 nM
Cmax [6]: 505 ng/mL
Tmax [7]: 2.3 h
bioavailability [8]: 23%
AUC [9]: 1860 ng·h/mL
Ki (Histamine H3 receptor [10]): 6 nM
IC50 [12]: > 30000 nM
SMILES: Cc1cccnc1-n1nc(C)c(-c2ccc(OC3CCN(C4CCC4)CC3)cc2)cc1=O
IC50 [11]: > 30000 nM

half-life [1]: 1.5 h
Vd [2]: 3.4 L/kg
clearance [3]: 25 mL/min/kg
Cmax [16]: 673 ng/mL
Tmax [17]: 1 h
bioavailability [18]: 68%
AUC [19]: 4870 ng·h/mL
Kp at 6 h [4]: 2.3
Ki (Histamine H3 receptor [5]): 6 nM
Ki (Histamine H3 receptor [10]): 5 nM
half-life [29]: > 0.667 h
half-life [30]: > 0.667 h
half-life [31]: > 0.667 h
IC50 [12]: > 30000 nM
inhibition [32]: < 20%
inhibition [33]: < 20%
inhibition [34]: < 20%
EC50 (Histamine H3 receptor [35]): 1.1 nM
inhibition [36]: > 50%
solubility [37]: > 140 µg/mL
solubility [38]: > 140 µg/mL
Papp [39]: 14.9 ×10⁻⁶ cm/s
fraction unbound [40]: 0.46
fraction unbound [41]: 0.57
fraction unbound [42]: 0.42
SMILES: Cc1n[nH]c(=O)cc1-c1ccc(OC2CCN(C3CCC3)CC2)cc1
Activity (Salmonella typhimurium [13]): Non-toxic
Activity [14]: Non-toxic
Activity [15]: Non-toxic
ED50 (Rattus norvegicus [20]): 0.02 mg/kg
Time (Rattus norvegicus [21]): 35.3 min
Time (Rattus norvegicus [22]): 45 min
Time (Rattus norvegicus [23]): 167 min
Time (Rattus norvegicus [24]): 226 min
Time (Rattus norvegicus [25]): 163 min
Activity (Rattus norvegicus [26]): Active
Activity (Rattus norvegicus [27]): 178%
Activity (Rattus norvegicus [28]): Non-toxic
IC50 [11]: 7000 nM
Activity (Salmonella typhimurium [43]): Non-toxic
Activity (Salmonella typhimurium [44]): Non-toxic
Activity (Salmonella typhimurium [45]): Non-toxic
Activity (Salmonella typhimurium [46]): Non-toxic
Activity (Salmonella typhimurium [47]): Non-toxic
Activity (Salmonella typhimurium [48]): Non-toxic
Activity (Salmonella typhimurium [49]): Non-toxic
Activity (Salmonella typhimurium [50]): Non-toxic
Activity (Salmonella typhimurium [51]): Non-toxic
